For orientation: half-life means how long it takes for the measured level to halve.

Series [1] can be described thus: Half life in mouse liver microsomes at 4.6 uM preincubated for 15 mins followed by NADPH addition and measured up to 60 mins by LC-MS/MS analysis. The format is ADME, Microsome. Summed up: (§1)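 Mouse liver microsome stability; half-life and % parent remaining at 60 min; mean of at least two independent experiments, each in two technical replicates.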
A general note: Liver microsomes are a subcellular fraction often used to study metabolism.

Series [2] deals with T1, Acid ceramidase (Homo sapiens) (UniProt Q13510).
T1 sequence (whole entry): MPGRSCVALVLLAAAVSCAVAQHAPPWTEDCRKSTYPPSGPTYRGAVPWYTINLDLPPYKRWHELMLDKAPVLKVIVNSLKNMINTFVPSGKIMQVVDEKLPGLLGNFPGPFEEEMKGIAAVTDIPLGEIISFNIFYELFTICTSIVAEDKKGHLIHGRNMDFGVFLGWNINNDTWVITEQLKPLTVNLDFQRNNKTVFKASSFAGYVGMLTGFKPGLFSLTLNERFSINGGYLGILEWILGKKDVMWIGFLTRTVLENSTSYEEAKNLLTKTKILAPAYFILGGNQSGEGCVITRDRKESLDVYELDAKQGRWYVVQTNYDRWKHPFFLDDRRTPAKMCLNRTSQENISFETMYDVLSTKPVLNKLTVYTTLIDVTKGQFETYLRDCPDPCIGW
Briefly: Inhibition of human acid ceramidase expressed in HEK293 cells up to 10 uM using Rbm14-12 as substrate preincubated for 10 mins followed by substrate addition and measured after 3 hrs by fluorescence assay. The format is cell-based.

Series [3] is described as follows: Microsomal stability in mouse liver microsomes assessed as parent compound remaining at 4.6 uM preincubated for 15 mins followed by NADPH addition and measured after 60 mins by LC-MS/MS analysis. It counts as ADME, Microsome. As to conditions: read-out: Stability. Summed up: as §1
Series [4] addresses T1, Acid ceramidase (Homo sapiens). Briefly: Inhibition of human acid ceramidase expressed in HEK293 cells at 1 uM using Rbm14-12 as substrate preincubated for 10 mins followed by substrate addition and measured after 3 hrs by fluorescence assay. It counts as cell-based.
Series [5] shares this target. Briefly: Inhibition of human acid ceramidase expressed in HEK293 cells at 10 uM using Rbm14-12 as substrate preincubated for 10 mins followed by substrate addition and measured after 3 hrs by fluorescence assay. The format is cell-based.

Calls of active or inactive are those of the source. The rule behind the calls is not given here.

Compound `O=C(NCCCCc1ccccc1)n1c2c(oc1=O)CNCC2` showed a half-life at 4.6 µM in series [1] of less than 15 min.

As for `O=C1Cc2ccccc2N1C(=O)NCCCCc1ccccc1`, the inhibition entry in series [2] was “inactive”.

`O=C(NCCCCc1ccccc1)n1c2c(oc1=O)CCNC2` registered a half-life at 4.6 µM in series [1] of less than 15 min.

Regarding `CCCCCNC(=O)n1c(=O)oc2cc(C3CCN(C)CC3)ccc21`, in series [3], the remaining at 1 h, 4.6 µM is 60%.

On to `O=C1C(=O)N(C(=O)NCCCCc2ccccc2)c2ccccc21`, for which the inhibition entry in series [2] is “inactive”.

`CN1CCC(c2ccc3[nH]c(=O)oc3c2)CC1`: the inhibition entry in series [4] and in series [5] was “inactive” in each case.

These data come from ChEMBL document CHEMBL4342473, “Lead Optimization of Benzoxazolone Carboxamides as Orally Bioavailable and CNS Penetrant Acid Ceramidase Inhibitors” (J Med Chem, 2020).
